Scp1 inh: Scp-1 phosphatase inhibitors, primary screen, biochemical, colorimetric, uHTS. Carboxy-terminal domain RNA polymerase II polypeptide A small phosphatase 1 (Homo …. Recombinant Scp1, phosphopeptide, malachite green phosphate absorbance. inhibition, % at 20 µM. hit rate 0.88% among 340,000;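 active = inhibition above about 50% at 20 µM, limit read from the data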;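 also: plate controls were DMSO wells with enzyme for no effect and wells lacking enzyme for full effect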
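Test system – truncated SCP-1 phosphatase (76-261aa) · Reagent – Phosphorylated 17-residue peptide substrate · Incubation – 45 min room-temperature reaction, 5 min colour, 30 min stabiliser · Detection – colorimetric phosphate reagent with accelerator and stabiliser, absorbance at 630 nm · Measure – % inhibition at 20 µM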
PP5 inh: PP5 phosphatase inhibitors, primary screen, biochemical, fluorescence. purified PP5c, OMFP substrate fluorescence. inhibition, % at 6.7 µM. AID 1987, 2009. hit rate 0.18% among 320,000;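 active = inhibition above the campaign's mean inhibition across all tested compounds plus 3 SD, cut at about 9.5% in these data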;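 also: 0% = DMSO only and 100% = 100 µM cantharidin control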
Target sequence (P53041 whole entry, looked up): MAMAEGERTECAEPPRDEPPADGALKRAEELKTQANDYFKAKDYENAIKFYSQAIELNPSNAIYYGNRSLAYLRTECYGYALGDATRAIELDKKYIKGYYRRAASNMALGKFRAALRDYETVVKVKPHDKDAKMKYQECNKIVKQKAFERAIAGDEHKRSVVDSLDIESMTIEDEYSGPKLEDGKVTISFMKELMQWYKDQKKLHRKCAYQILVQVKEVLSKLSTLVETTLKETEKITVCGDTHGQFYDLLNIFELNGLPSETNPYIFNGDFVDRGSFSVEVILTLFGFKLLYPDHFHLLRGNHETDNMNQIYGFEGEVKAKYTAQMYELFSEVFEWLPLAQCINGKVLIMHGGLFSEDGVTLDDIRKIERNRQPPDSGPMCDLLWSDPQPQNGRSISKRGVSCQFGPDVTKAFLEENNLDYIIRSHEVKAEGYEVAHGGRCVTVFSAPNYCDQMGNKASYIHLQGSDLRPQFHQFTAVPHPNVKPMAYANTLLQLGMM
PP1 counter: PP1-alpha phosphatase inhibitors, primary screen, counter-screen for PP5 inhibitor project, biochemical, fluorescence, OMFP substrate, single point | Serine/threonine-protein phosphatase PP1-alpha catalytic subunit (Homo sapiens), P62136 | purified PP1alpha | inhibition, % at 6.7 µM | hit rate 0.9% among 320,000;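 active = inhibition above the mean inhibition of all tested compounds plus 3 SD, computed separately for each screening campaign, cut at about 15% in these data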
STEP inh: STEP phosphatase inhibitors, primary screen, biochemical, fluorescence intensity, uHTS | recombinant STEP, OMFP fluorogenic substrate | Tyrosine-protein phosphatase non-receptor type 5 (Homo sapiens), P54829 | inhibition, % at 20 µM | hit rate 0.25% among 360,000 | AID 588621, 2011;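 active = inhibition at 20 µM, scaled per plate between control wells, above about 37%, limit read from the data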;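 also: 0% = DMSO with enzyme and substrate and 100% = substrate only without enzyme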
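Assay system: isolated STEP enzyme / Timing: 20 min at room temperature, dark / Doses: 20 µM, 1% DMSO / Technique: fluorescence intensity, excitation 480 nm, emission 540 nm / Reagent: fluorogenic phosphatase substrate OMFP at 25 µM final / Measure: percent inhibition scaled to no-enzyme and uninhibited-enzyme controls, plate-pattern corrected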
LMPTP block: LMPTP phosphatase inhibitors, primary screen, biochemical, fluorescence intensity, uHTS; hit rate 0.22% among 360,000; recombinant LMPTP-A, OMFP fluorogenic substrate; inhibition, % at 20 µM; Low molecular weight phosphotyrosine protein phosphatase (Homo sapiens), P24666;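 active = compounds that cut the enzyme signal by at least half of the control window in the single-dose screen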;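 also: plate controls were DMSO wells with enzyme plus substrate for no effect and substrate without enzyme for full effect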
Target sequence (P24666 whole entry, looked up): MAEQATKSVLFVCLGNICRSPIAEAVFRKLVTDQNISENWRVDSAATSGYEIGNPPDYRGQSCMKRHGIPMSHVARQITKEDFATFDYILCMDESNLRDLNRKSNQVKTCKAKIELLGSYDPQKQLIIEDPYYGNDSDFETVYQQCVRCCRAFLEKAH
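test system = LMPTP-A | amount = 0.625 nM LMPTP-A final | reagent = fluorogenic phosphatase substrate OMFP at 400 µM final | incubation = 50 min at room temperature | benchmarks = no-enzyme low control, uninhibited high control | medium = Bis-Tris pH 6.0, DTT, detergent | signal = fluorescence intensity of OMFP turnover product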
* = called active by the depositor. Only some compounds are listed: those with a hit (about 1.9% of all), similar ones and a draw of the others.

What do the screens show for `Cn1c(=O)c2c(SCC(=O)NCc3ccco3)nc(-c3ccccc3Cl)nc2n(C)c1=O`?
Scp1 inh: 15; PP5 inh: 1; PP1 counter: 17*; STEP inh: 4; LMPTP block: 3

What do the screens show for `COc1ccc(C2/C=C\CN(C(=O)Nc3ccccc3)CC(=O)N2Cc2ccc(F)cc2)cc1` (stereo not drawn)?
Scp1 inh: -6; PP5 inh: 2; PP1 counter: 4; STEP inh: -1; LMPTP block: 0

Results for CC(C)CN(C(=O)COC(=O)c1cc2c(s1)CCC2)C1CCS(=O)(=O)C1 (stereo not drawn) ?
Scp1 inh: 89*; PP5 inh: 0; PP1 counter: 3; STEP inh: 8; LMPTP block: 12

What do the screens show for `COc1cc(OC)c(OC)cc1/C=N/n1c(C)nnc1C`?
Scp1 inh: -13; PP5 inh: 0; PP1 counter: -1; STEP inh: 1; LMPTP block: 0

Results for O=C(O)CC(C(=O)O)C(c1ccccc1)c1ccccc1 (stereo not drawn) ?
Scp1 inh: -8; STEP inh: 0; LMPTP block: 0

Results for FC(F)Oc1ccc(NC(=S)NC2CCCCCCC2)cc1 ?
Scp1 inh: -7; PP5 inh: 5; PP1 counter: 1; STEP inh: 1; LMPTP block: 1

How did COCCN1C(=O)C(O)=C(C(=O)c2ccco2)C1c1cccc(Oc2ccccc2)c1 (stereo not drawn) do in these assays?
Scp1 inh: -3; PP5 inh: 1; PP1 counter: 25*; STEP inh: 3; LMPTP block: 4

How did Cc1ccc(-n2c(C)cc(C3=NNC(=NC4CC4)SC3)c2C)cc1C do in these assays?
Scp1 inh: 4; PP5 inh: 4; PP1 counter: 16*; STEP inh: 4; LMPTP block: 4

How did O=C(Nc1ccccc1)Nc1cccc(NC(=O)Nc2ccccc2)c1F do in these assays?
Scp1 inh: 15; PP5 inh: 2; PP1 counter: 16*; STEP inh: -6; LMPTP block: 2

How did Cc1cccc(C)c1NC(=O)CSCC(=O)c1ccc(O)c(O)c1 do in these assays?
Scp1 inh: -2; PP5 inh: 0; PP1 counter: -3; STEP inh: -2; LMPTP block: 48*

Results for CC1CCC(NC(=O)c2nc(Cn3ccc([N+](=O)[O-])n3)no2)CC1 (stereo not drawn) ?
Scp1 inh: -8; PP5 inh: 0; PP1 counter: 0; STEP inh: 0; LMPTP block: 0

How did COc1ccc(Nc2nc(NCc3cccs3)nc3ccsc23)cc1OC do in these assays?
STEP inh: 4; LMPTP block: 56*

Results for C(=C\c1ccccc1)/C=N/Nc1nc2ccccc2[nH]1 ?
Scp1 inh: -7; PP5 inh: 4; PP1 counter: 16*; STEP inh: 3; LMPTP block: 2

What do the screens show for `O=C(CN1CCN(S(=O)(=O)c2ccc(F)cc2)CC1)c1ccc(O)c(O)c1`?
Scp1 inh: -2; PP5 inh: -2; PP1 counter: 4; STEP inh: 2; LMPTP block: 66*

Results for CCCCN1C(=O)NC(c2cccc([N+](=O)[O-])c2)C(C(=O)OCC)=C1C (stereo not drawn) ?
Scp1 inh: -3; PP5 inh: 2; PP1 counter: -4; STEP inh: 3; LMPTP block: 1

Results for Cc1cccc(CNc2ccc(C(CC(N)=O)NC(=O)Cc3cccc4ccccc34)cc2[N+](=O)[O-])c1 (stereo not drawn) ?
Scp1 inh: -6; PP5 inh: 2; PP1 counter: 17*; STEP inh: -2; LMPTP block: 2

Results for COC(=O)CCC(=O)OC1(C)C(=O)C2=CN(CC3CC3)C(c3ccc(OC)cc3)=CC2=C(Br)C1=O (stereo not drawn) ?
Scp1 inh: 2; PP5 inh: 7; PP1 counter: 17*; STEP inh: 4; LMPTP block: 15

How did COC(=O)Cn1cnc2scc(-c3ccc(C)cc3)c2c1=O do in these assays?
Scp1 inh: -4; PP5 inh: 1; PP1 counter: 4; STEP inh: 0; LMPTP block: -1

Results for Cc1cc(/C=N/n2cnnc2)c(C)n1-c1ccc(OCc2ccccc2F)cc1 ?
Scp1 inh: 3; PP5 inh: 6; PP1 counter: 9; STEP inh: 1; LMPTP block: 3

How did CC1=NNC(=O)/C1=C\c1cn(-c2ccccc2)nc1-c1ccc(F)cc1 do in these assays?
Scp1 inh: 8; STEP inh: -6; LMPTP block: -1

What do the screens show for `O=C(O)CC/C(=N\NC(=O)CNC(=O)/C=C/c1ccccc1)c1ccccc1`?
Scp1 inh: -11; PP5 inh: 2; PP1 counter: -2; STEP inh: 2; LMPTP block: -1

How did Cc1cc(N/N=C/c2ccc(N(C)C)cc2)nc(NCc2ccccc2)n1 do in these assays?
Scp1 inh: -11; PP5 inh: 4; PP1 counter: 16*; STEP inh: 20; LMPTP block: 8

Results for CC1CCN(S(=O)(=O)c2ccc(C(=O)Nc3nnc(-c4ccccn4)o3)cc2)CC1 ?
Scp1 inh: -13; PP5 inh: 4; PP1 counter: 17*; STEP inh: 2; LMPTP block: -1

How did Cc1ccc(-c2cc(C(=O)Nc3ccccn3)c3ccccc3n2)o1 do in these assays?
Scp1 inh: 58*; PP5 inh: 0; PP1 counter: 5; STEP inh: 7; LMPTP block: 7

What do the screens show for `O=C(O)C1CSC(c2ccco2)N1` (stereo not drawn)?
Scp1 inh: 67*; PP5 inh: -1; PP1 counter: -1; STEP inh: 32; LMPTP block: 58*

What do the screens show for `FC(F)(F)C1=Nc2cccc3cccc(c23)N1`?
Scp1 inh: -1; STEP inh: 18; LMPTP block: 87*

How did O=C(NC(=S)NNC(=O)c1ccccc1O)c1ccc(F)cc1 do in these assays?
Scp1 inh: -11; PP5 inh: 1; PP1 counter: -5; STEP inh: 2; LMPTP block: -1

Screening data deposited in PubChem by several laboratories.
